An excerpt weighted towards active compounds, which were near 1.5% of everything screened.
NR2E3 ag-1: human photoreceptor-specific nuclear receptor agonism; Q9Y5X4; CHO-S Gal4-NCOR/VP16-NR2E3 two-hybrid, luciferase; inhibition of corepressor binding, % at 3.98 µM; 0.35% of 360,000 active;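 active means inhibition above the mean of all tested compounds plus 3 SD, cut at about 70% in these data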;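 further: higher means lower luciferase signal from less NR2E3 corepressor binding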
NR2E3 ag-2: agonists of human nuclear receptor NR2E3 | Q9Y5X4 | GST-NR2E3/biotin-RetCOR TR-FRET, 1536-well | inhibition of corepressor binding, % at 4.78 µM | 0.12% of 320,000 active | AID 2300;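 active means percent inhibition above the cutoff of mean plus 3 SD of all tested compounds, set per screening campaign, cut at about 20% in these data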
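System: GST-tagged NR2E3 plus biotinylated RetCOR corepressor; Buffer or medium: pH 7.5 Tris-based buffer; Probe or stimulus: RetCOR corepressor, biotinylated, 7 nM; Doses: compound at 4.8 µM, single dose; Schedule: 5 h incubation at 4 °C; Technique: time-resolved FRET; Evaluation: percent inhibition of TR-FRET ratio; Replication: one well per compound, singlicate testing.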
PG9 Ab binder: small molecules binding HIV-1 gp120 antibody PG9; TR-FRET gp120-PG9 antibody binding; inhibition, % at 6.7 µM; 0.43% of 360,000 active; AID 624416; in the data active means inhibition above about 8.5%
Rev-erbA mod: modulates human Rev-erb alpha binding to DNA | P20393 | Rev-erbα–FITC-DNA binding, fluorescence polarization, 90 min | activity, % at 10 µM | 0.79% of 370,000 active | AID 1259318;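 active means activity above about 14%, limit read from the data; passing the limit was not always enough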
Target sequence (P20393 whole entry, looked up): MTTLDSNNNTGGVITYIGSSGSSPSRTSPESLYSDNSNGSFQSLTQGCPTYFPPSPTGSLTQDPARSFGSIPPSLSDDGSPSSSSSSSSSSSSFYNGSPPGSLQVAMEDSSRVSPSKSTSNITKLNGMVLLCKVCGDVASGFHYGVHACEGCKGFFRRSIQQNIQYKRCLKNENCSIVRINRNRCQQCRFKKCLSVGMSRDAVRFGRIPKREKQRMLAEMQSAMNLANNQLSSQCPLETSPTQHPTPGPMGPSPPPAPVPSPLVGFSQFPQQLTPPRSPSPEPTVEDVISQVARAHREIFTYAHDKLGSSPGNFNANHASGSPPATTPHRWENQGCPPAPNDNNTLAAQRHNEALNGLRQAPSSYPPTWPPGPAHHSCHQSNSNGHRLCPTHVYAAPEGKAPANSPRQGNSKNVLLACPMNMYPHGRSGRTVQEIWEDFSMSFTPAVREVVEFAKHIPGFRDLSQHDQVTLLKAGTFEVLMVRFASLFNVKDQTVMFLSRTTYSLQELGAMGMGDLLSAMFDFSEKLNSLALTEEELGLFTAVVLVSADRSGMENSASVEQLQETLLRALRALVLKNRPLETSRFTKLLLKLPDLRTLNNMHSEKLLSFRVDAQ
NR2E3 ag confirm: confirmation of human NR2E3 agonists; CHO-S mammalian two-hybrid NR2E3-NCOR, luciferase luminescence; inhibition, % at 3.98 µM; shares compounds with NR2E3 ag-1; 51% of 2,300 active; AID 624378;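 active means average inhibition above a cutoff equal to the mean inhibition of all tested compounds plus one SD, cut at about 70% in these data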
VP16 counter: reduces GAL4-VP16 reporter signal in NR2E3 counterscreen; shares compounds with NR2E3 ag-1; CHO-S GAL4-VP16 luciferase reporter, luminescence; inhibition, % at 3.98 µM; 29% of 2,300 active; AID 624379;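 active means mean inhibition above a cutoff equal to the average over all tested compounds plus one standard deviation, cut at about 70% in these data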;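 further: luciferase from a UAS reporter driven by GAL4-VP16 transactivation; higher means less reporter light so more repression of VP16 activity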
Of the large screens only hits and unclear results are named; the others gave an inactive call (follow-up assays come after a bar, where shown).

Cc1ccc(S(=O)(=O)NCC2CCCO2)cc1 (stereo not given)	none
CC1CCC2(CCC(=O)N2C[C@@H](O)c2ccccc2)CC1 (stereo not given in full)	none (no result: NR2E3 ag-1, NR2E3 ag-2, PG9 Ab binder)
CCOC(=O)c1ccc(NS(=O)(=O)c2cc3c4c(c2)CCN4C(=O)CC3)cc1	none | NR2E3 ag confirm inactive | VP16 counter inactive
CC(=O)N1CC(C)Sc2ccc(S(=O)(=O)NCCc3ccc(C)cc3)cc21 (stereo not given)	NR2E3 ag-1 80 | NR2E3 ag confirm 74 | VP16 counter inactive
OC[C@@H]1CN(Cc2ccc(-c3ccccc3)cc2)C[C@H](n2cnc3c(NC4CCC4)ncnc32)O1	NR2E3 ag-1 80 (no result: NR2E3 ag-2) | NR2E3 ag confirm 91 | VP16 counter 79
CC(C)CN(C[C@@H](OP(=O)(O)O)[C@H](Cc1ccccc1)NC(=O)O[C@H]1CCOC1)S(=O)(=O)c1ccc(N)cc1	none (no result: NR2E3 ag-1, NR2E3 ag-2, PG9 Ab binder)
C=CCN=C1NN=C(c2cc(C)n(CC=C)c2C)CS1	none | NR2E3 ag confirm inactive | VP16 counter inactive
O=C(C1CCCO1)N1CCN(C2=Nc3ccccc3Sc3ccccc32)CC1 (stereo not given)	none (no result: NR2E3 ag-1, NR2E3 ag-2, PG9 Ab binder)
CC(C)(C)c1ccc(NC(=S)NCc2cccs2)cc1	none | NR2E3 ag confirm inactive | VP16 counter inactive
CSc1nc2ccc(NS(=O)(=O)c3ccc4c(c3)OCCO4)cc2s1	NR2E3 ag-1 76 | NR2E3 ag confirm 91 | VP16 counter 82
COC(=O)[C@]12C[C@H](CC(=O)NCc3cccc(C(F)(F)F)c3)C(=O)N(Cc3cccc4ccccc34)C1=C[C@H](COCc1ccccc1)O[C@@H]2C	none (no result: NR2E3 ag-1, NR2E3 ag-2, PG9 Ab binder)
COc1cnc(-c2ccccn2)nc1Sc1ccc(C)cc1	NR2E3 ag-1 94 | NR2E3 ag confirm inactive | VP16 counter inactive
O=C(O)C(=Cc1ccc([N+](=O)[O-])cc1)c1cccc(Cl)c1	none (no result: NR2E3 ag-2)
Cc1cccc(-c2cccc3c4c([nH]c23)[C@@H]2C[C@H](N(C)C(=O)Nc3ccccc3C)[C@H]([C@H](C)O)C(=O)N2CC4)c1	none (no result: NR2E3 ag-1, NR2E3 ag-2, PG9 Ab binder)
COC(=O)N1C2CCCCC2=NN(c2ccccc2)N1C(=O)OC (stereo not given)	NR2E3 ag-1 71 (no result: NR2E3 ag-2) | NR2E3 ag confirm inactive | VP16 counter inactive
COC(=O)CN(Cc1cn(Cc2ccccc2)nn1)S(=O)(=O)c1ccccc1Br	none (no result: NR2E3 ag-1, NR2E3 ag-2, PG9 Ab binder)
Cc1ccc(C#N)c(SCc2nnc(-c3ccc(Cl)cc3)o2)n1	NR2E3 ag-1 72 | NR2E3 ag confirm 77 | VP16 counter inactive
O=C(Nc1ccc(N2CCN(C(=O)c3ccccc3)CC2)cc1)c1ccc2c(c1)OCO2	none | NR2E3 ag confirm 85 | VP16 counter inactive
O=[N+]([O-])c1cccc(-c2cc(C(F)(F)F)n3nc(-c4ccccc4)cc3n2)c1	none
COc1ccc(CN2C(=O)[C@@](O)(c3cccn3C)c3cc(Br)ccc32)cc1	none (no result: NR2E3 ag-1, NR2E3 ag-2, PG9 Ab binder)
CC1CCc2nc(NC(=O)CSc3nc4ccccc4o3)sc2C1 (stereo not given)	NR2E3 ag-1 84 | NR2E3 ag confirm inactive | VP16 counter inactive
CCCCCCCCCC[n+]1cccc2c3ccccc3ccc21	NR2E3 ag-1 96 (no result: NR2E3 ag-2) | NR2E3 ag confirm 100 | VP16 counter 94
CC(=O)Nc1nc2ncccn2c1-c1ccc(F)c(F)c1	none (no result: NR2E3 ag-1, NR2E3 ag-2, PG9 Ab binder)
COc1cnc(-c2ccccn2)nc1Sc1cccc(Cl)c1	none | NR2E3 ag confirm inactive | VP16 counter inactive
CCOC(=O)C1=C(CC)Nc2ccccc2N/C1=N\S(=O)(=O)c1cc(Br)ccc1Br	none (no result: NR2E3 ag-2) | NR2E3 ag confirm 88 | VP16 counter inactive
CNc1snc(C)c1C(=O)OCC(=O)Nc1ccc(C)cc1F	none (no result: NR2E3 ag-2) | NR2E3 ag confirm inactive | VP16 counter inactive
O=[N+]([O-])c1cc(C(F)(F)F)cc([N+](=O)[O-])c1NCCNC(=S)Nc1ccc(Cl)c(Cl)c1	none | NR2E3 ag confirm 98 | VP16 counter inactive
O=C(NCCC1=CCCCC1)c1ccc2c(c1)N(Cc1ccccc1)C(=O)CS2	none
CC(C)Cc1ccc(C(C)C(=O)Nc2ccccc2O)cc1 (stereo not given)	NR2E3 ag-1 83 | NR2E3 ag confirm 94 | VP16 counter 82
CCN(Cc1nc2cc(Cl)ccc2c(=O)[nH]1)C(=O)C1CC(=O)N(c2cccc3ccccc23)C1 (stereo not given)	none
C=C1C(=O)[C@@]23[C@H](O)C[C@@H]4C(C)(C)CC[C@H](O)[C@@]4(C)[C@@H]2CC[C@@H]1[C@H]3O	none | NR2E3 ag confirm inactive | VP16 counter inactive
CN1/C(=C\C=N\O)C(C)(C)c2ccccc21	none
Cc1cc(Nc2cccc(F)c2)nc(NCc2ccccc2)n1	NR2E3 ag-1 83 | NR2E3 ag confirm 92 | VP16 counter inactive
Cc1cccc(-c2cccc3c4c([nH]c23)[C@@H]2C[C@H](N(C)C(=O)c3cccc(Cl)c3)[C@H]([C@H](C)O)CN2CC4)c1	none (no result: NR2E3 ag-1, NR2E3 ag-2, PG9 Ab binder)
COc1ccc(Nc2ncnc3sccc23)cc1OC	none
CCN(CC)S(=O)(=O)c1cc(NC(=O)COC(=O)c2ccc(NC(=O)CC#N)cc2)ccc1C	none
Cc1cc(N2C(=O)C(O)=C(C(=O)c3ccc(C)o3)C2c2cccc(Oc3ccccc3)c2)no1 (stereo not given)	none
Cc1c(NC(=O)c2ccc(N3CCCC3)c([N+](=O)[O-])c2)cccc1-c1nc2ccccc2s1	none
CC(O)(c1ccncc1)c1nc(-c2cccc(C(F)(F)F)c2)cs1 (stereo not given)	NR2E3 ag-1 85 (no result: NR2E3 ag-2) | NR2E3 ag confirm 93 | VP16 counter 74
C=CCN1C(=O)[C@@H](CC(=O)NCC23CC4CC(CC(C4)C2)C3)[C@]2(C(=O)OCC)CCCCC/C=C/12	none (no result: NR2E3 ag-1, NR2E3 ag-2, PG9 Ab binder)
Cc1ccc(-n2c(-c3ccc(Br)cc3)c[n+]3c2CCc2ccc4cccnc4c2-3)cc1	NR2E3 ag-1 83 | NR2E3 ag confirm 99 | VP16 counter 72
Cc1cc2c(c(=O)o1)[C@@]1(C(=O)Nc3ccccc31)C1=C(CCCC1=O)O2	none (no result: NR2E3 ag-1, NR2E3 ag-2)
Cc1nc2ncnn2c(N2CCN(c3cccc(C(F)(F)F)c3)CC2)c1C	NR2E3 ag-1 71 | NR2E3 ag confirm 72 | VP16 counter inactive
CN(C)S(=O)(=O)N1CCC(Oc2ccc(C(=O)N3C[C@H]4CC[C@H]3C4)cc2)CC1	none | NR2E3 ag confirm inactive | VP16 counter inactive
O=C(NCc1ccco1)c1ccc(Cn2c(=O)c3ccccc3n(Cc3cccc(Cl)c3)c2=O)cc1	none
C/C(=N\NC(=S)NCCc1ccccc1)c1ccc(O)cc1O	NR2E3 ag-1 78 | NR2E3 ag confirm inactive | VP16 counter inactive
C=CCNC(=S)N/N=C(\C)c1ccccn1	NR2E3 ag-1 84 | NR2E3 ag confirm inactive | VP16 counter inactive
COc1ccc(CCn2c(C(C)C)nc3c(c(=O)c4ccccc4n3C)c2=O)cc1	none (no result: PG9 Ab binder, Rev-erbA mod)
CC1=C(C)/C(=N\OS(=O)(=O)c2ccc(C)cc2)C=CC1=O	NR2E3 ag-1 71 | NR2E3 ag confirm inactive | VP16 counter inactive
O=C1[C@H]2C[C@@]3(n4ccc5ccccc54)c4ccccc4N(S(=O)(=O)c4ccccc4)[C@H]3N2C(=O)CN1Cc1ccccc1	none (no result: NR2E3 ag-1, NR2E3 ag-2, PG9 Ab binder)
O=S(=O)(NCC1CCCO1)c1ccc(-c2ccc(S(=O)(=O)NCC3CCCO3)cc2)cc1 (stereo not given)	none | NR2E3 ag confirm 92 | VP16 counter 73
COP(=O)(OC)C(NC(=O)OCc1ccccc1)C(C)C (stereo not given)	none (no result: NR2E3 ag-1, NR2E3 ag-2, PG9 Ab binder)
CC(C)CCNC(=O)C1COC(O)(C(Cc2ccccc2)NC(=O)[C@@H](NC(=O)OCc2ccccc2)C(C)C)CN1 (stereo not given in full)	none (no result: NR2E3 ag-1, NR2E3 ag-2, PG9 Ab binder)
